Results published in paper PMC7992179 (ACS Omega, 2021).
Several values for one entry are separate records, joined by “and”; a condition that tells them apart may be missing. Equal entries are not always repeated.

Key:
MCF-7 cell line = assay: MTT cytotoxicity assay in MCF-7 cells; format: cell-based, human; conditions: for IC50 ± SD: MCF-7, 1–30 μM; for IC50 ± SD / % inhibition/stimulation: 48 h, MTT; for % inhibition/stimulation: conc. 30 μM
Outline: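 MCF-7 cells grown in Eagle's MEM with 10% FBS, 1% penicillin/streptomycin, 0.1 mM non-essential amino acids, 10 μg/mL insulin and 1 mM sodium pyruvate at 37 °C, 5% CO2. Trypsin/EDTA-harvested cells were seeded at 6 × 10^4 cells/mL and incubated overnight. Test compound (1–30 μM, or a fixed 30 μM screen against doxorubicin) was applied for 48 h. MTT 0.5 mg/mL for 4 h, DMSO, A570; % inhibition and IC50.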

PTZ-induced convulsions = PTZ-induced convulsions in mice; format: in vivo; conditions: for average duration of seizure / latency time / seizure score / mortality: 5 mg/kg i.p., PTZ 70 mg/kg i.p., n = 10; for average duration of seizure / latency time / seizure score: mean ± SEM; for enhancement of latency time of PTZ-induced seizures compared with the standard LTG drug: vs LTG; for protection against PTZ-induced convulsions: dose of 5 mg/kg
Outline: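 Overnight-fasted albino mice (n = 10 per group) received test compound at 5 mg/kg i.p., suspended in carboxymethylcellulose and sonicated. Controls were vehicle, PTZ alone and lamotrigine (dose-finding at 1–5 mg/kg). Clonic seizures were induced with PTZ 70 mg/kg i.p. Recorded: latency, convulsion duration, number of convulsions, protection, and a 0–6 seizure score (6 = death). Mean ± SEM; one-way ANOVA with Dunnett's test versus the PTZ group.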

[1] = system: motor coordination on rotating rod; assay: Neurotoxicity / minimal motor impairment, rotating rod; format: in vivo; conditions: rod observed 5 min, mean ± SEM, 10 mice
Outline: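 White albino mice of either sex, 8–10 weeks, 25–35 g, were trained on a rotating rod (2.5 cm diameter, 25 cm high). After i.p. dosing (10, 30 or 50 mg/kg), motor coordination was scored over 5 min at 30 min and 4 h. Neurotoxicity meant failure to stay on the rod for 1 min. 10 mice per group; mean ± SEM.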

Row | Compound | inhibition at 30 µM (MCF-7 cell line; Homo sapiens, MCF7, 48 h, read-out: % inhibition/stimulation) [%] | average duration of seizure (PTZ-induced convulsions) [s] | latency time (PTZ-induced convulsions) [s] | seizure score (PTZ-induced convulsions) [counts] | mortality (PTZ-induced convulsions) [counts] | enhancement of latency time of PTZ-induced seizures compared with the standard LTG drug (PTZ-induced convulsions; 5 mg/kg) [%] | time on Rod ([1]; dose 10 mg/kg i.p.) [s] | time on Rod ([1]; dose 30 mg/kg i.p.) [s] | time on Rod ([1]; dose 50 mg/kg i.p.) [s] | IC50 ± SD (MCF-7 cell line) | % inhibition/stimulation (MCF-7 cell line) [%] | protection against PTZ-induced convulsions (PTZ-induced convulsions) [%] | time on Rod ([1]; dose 50 mg/kg i.p., 50 mg/kg) | time on Rod ([1]; dose 10 mg/kg i.p., 10 mg/kg) [s] | time on Rod ([1]; dose 30 mg/kg i.p., 30 mg/kg) [s] | latency time (PTZ-induced convulsions; listed as LTG control) [s] | decrease in the time duration of convulsions as compared to PTZ (negative control) (PTZ-induced convulsions; 5 mg/kg, vs PTZ negative control) [%] | mice protected from clonic convulsions (PTZ-induced convulsions; LTG monotherapy 5 mg/kg) [%] | highest nonprotective dose in the PTZ model (PTZ-induced convulsions; monotherapy, doses 1-5 mg/kg tested against clonic convulsions) [mg/kg]
1 | COc1cccc2c1C(=O)c1c(O)c3c(c(O)c1C2=O)C[C@@](O)(C(=O)CO)C[C@@H]3O[C@H]1C[C@H](N)[C@H](O)[C@H](C)O1 [doxorubicin (DOX), doxorubicin, reference compound] | 101 |  |  |  |  |  |  |  |  |  |  |  |  |  |  |  |  |  | 
2 | 4-{[(3-{(E)-[(4-Hydroxy-3-methoxyphenyl)methylidene]amino}-6-(2,3-dichlorophenyl)-1,2,4-triazin-5-yl)imino]methyl}-2-methoxyphenol Zinc Chloride Coordinate Complex [4c] |  | 81.5 ± 1.5 | 250.0 ± 10.3 | 14.0 ± 3.7 | 0.0 | 18 | 80.0 ± 75.3 | 50.6 ± 42.5 | 30.65 ± 25.7 | inactive | 0.00 |  |  |  |  |  |  |  | 
3 | COc1cc(C=Nc2nc(/N=C/c3ccc(O)c(OC)c3)nnc2-c2cccc(Cl)c2Cl)ccc1O [3c, 4-{[(3-{(E)-[(4-Hydroxy-3-methoxyphenyl)methylidene]amino}-6-(2,3-dichlorophenyl)-1,2,4-triazin-5-yl)imino]methyl}-2-methoxyphenol] |  |  |  |  |  |  | 140.7 ± 92.4 | 126.4 ± 88.0 | 100.0 ± 82.3 |  |  |  |  |  |  |  |  |  | 
4 | (1E,2Z)-N-[6-(2,3-Dichlorophenyl)-5-{(E)-[(2E)-3-phenylprop-2-en-1-ylidene]amino}-1,2,4-triazin-3-yl]prop-2-en-1-imine Silver Nitrate Coordinate Complex [6a] |  | 105 ± 7.1 | 180.0 ± 75.9 | 11.0 ± 2.3 | 1 |  | 141.7 ± 102.5 | 120.0 ± 98.7 | 75.8 ± 20.3 | inactive | 0.00 | 90 |  |  |  |  |  |  | 
5 | 2,2′-{[6-(2,3-Dichlorophenyl)-1,2,4-triazine-3,5-diyl]bis[azanylylidene(E)methanylylidene]}diphenol Dibutyl Tin Dichloride Coordinate Complex [7b] |  | 99 ± 7.1 | 190.0 ± 70.1 | 12.0 ± 1.5 | 0.0 |  | 80.0 ± 27.6 | 68.9 ± 25.7 | 45.64 ± 19.3 | inactive | 0.00 |  |  |  |  |  |  |  | 
6 | 2,2′-{[6-(2,3-Dichlorophenyl)-1,2,4-triazine-3,5-diyl]bis[azanylylidene(E)methanylylidene]}diphenol Copper Acetate Coordinate Complex [5b] |  | 97.5 ± 28.3 | 250.0 ± 88.3 | 11.0 ± 2.4 | 1 | 18 | 116.7 ± 94.3 | 100.0 ± 86.3 | 75.83 ± 54.3 | inactive | 0.00 | 90 |  |  |  |  |  |  | 
7 | (1E,2Z)-N-[6-(2,3-Dichlorophenyl)-5-{(E)-[(2E)-3-phenylprop-2-en-1-ylidene]amino}-1,2,4-triazin-3-yl]prop-2-en-1-imine Dibutyl Tin Dichloride Coordinate Complex of L1 [7a] |  | 110 ± 14.1 | 220.0 ± 72.7 | 12.0 ± 1.2 | 0.0 | 4 | 155.0 ± 97.5 | 130.6 ± 92.4 | 100.4 ± 87.7 | inactive | 0.00 |  |  |  |  |  |  |  | 
8 | Oc1ccccc1/C=N/c1nnc(-c2cccc(Cl)c2Cl)c(/N=C/c2ccccc2O)n1 [3b, 2,2′-{[6-(2,3-Dichlorophenyl)-1,2,4-triazine-3,5-diyl]bis[azanylylidene(E)methanylylidene]}diphenol] |  |  |  |  |  |  | 110.8 ± 98.6 | 90.5 ± 82.3 | 65.97 ± 54.9 |  |  |  |  |  |  |  |  |  | 
9 | (1E,2Z)-N-[6-(2,3-Dichlorophenyl)-5-{(E)-[(2E)-3-phenylprop-2-en-1-ylidene]amino}-1,2,4-triazin-3-yl]prop-2-en-1-imine Copper Acetate Coordinate Complex [5a] |  | 81.5 ± 2.1 | 170.0 ± 45.2 | 11.0 ± 1.9 | 0.0 |  | 76.7 ± 19.7 | 55.9 ± 12.9 | 40.9 ± 10.7 | inactive | 0.00 |  |  |  |  |  |  |  | 
10 | 4-{[(3-{(E)-[(4-Hydroxy-3-methoxyphenyl)methylidene]amino}-6-(2,3-dichlorophenyl)-1,2,4-triazin-5-yl)imino]methyl}-2-methoxyphenol Dibutyl Tin Dichloride Coordinate Complex [7c] |  | 125 ± 15.3 | 160.0 ± 49.0 | 11.0 ± 1.6 | 0.0 |  | 190.0 ± 74.6 | 167.4 ± 89.8 |  | inactive | 0.00 |  | 140.5 ± 94.9 s and 140.5 ± 94.0 s |  |  |  |  |  | 
11 | (1E,2Z)-N-[6-(2,3-Dichlorophenyl)-5-{(E)-[(2E)-3-phenylprop-2-en-1-ylidene]amino}-1,2,4-triazin-3-yl]prop-2-en-1-imine Zinc Chloride Coordinate Complex [4a] |  | 86.5 ± 5.0 | 145.0 ± 23.4 | 15.0 ± 4.9 | 0.0 |  | 66.7 ± 15.1 | 45.4 ± 10.3 | 30.6 ± 4.2 | inactive | 0.00 |  |  |  |  |  |  |  | 
12 | C1CCc2nnnn2CC1 [PTZ, pentylenetetrazole, reference compound] |  |  |  |  |  |  |  |  |  |  |  |  | 7.7 ± 2.4 s | 16.67 ± 8.165 | 10.46 ± 1.654 |  |  |  | 
13 | Nc1nnc(-c2cccc(Cl)c2Cl)c(N)n1 [LTG, 3,5-diamino-6-(2,3-dichlorophenyl)-1,2,4-triazine, reference compound] |  | 90 ± 3.5 | ~212 | 11.0 ± 2.3 | 0.0 |  | 290.0 ± 16.7 | 245.8 ± 15.4 | 200.7 ± 13.7 |  |  |  |  |  |  | 211.7 ± 98.1 | 42 | 6 | 5
